Assay outcomes: PubChem BioAssay, Sanford-Burnham Center for Chemical Genomics
SENP8 block-1 = human SENP8 protease inhibitors, primary screen, biochemical, fluorescence, Nedd8 protein substrate, uHTS; recombinant SENP8; 360,000 tested, 0.64% active; inhibition, % at 20 µM; Sentrin-specific protease 8 (Homo sapiens), Q96LD8; in the data active = inhibition mostly above about 40%, no sharp cut-off; inactive = mostly below about 27%
Target sequence (Q96LD8 whole entry, looked up): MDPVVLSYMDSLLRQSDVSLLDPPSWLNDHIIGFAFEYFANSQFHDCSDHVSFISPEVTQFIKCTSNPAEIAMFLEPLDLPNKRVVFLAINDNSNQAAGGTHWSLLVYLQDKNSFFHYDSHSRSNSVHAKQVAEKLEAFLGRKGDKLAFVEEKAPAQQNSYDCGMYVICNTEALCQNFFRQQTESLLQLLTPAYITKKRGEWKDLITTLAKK
SENP7 block = SENP7 protease inhibitors, primary screen, biochemical, luminescence, uHTS; Sentrin-specific protease 7 (Homo sapiens), Q9BQF6; recombinant SENP7, Z-RLRGG-aminoluciferin luminescence, 40 min; inhibition, % at 5 µM; 330,000 tested, 1.5% active; AID 434973, 2010;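 active = inhibition above about 50% at the single test dose, limit read from the data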;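 note: plate controls were DMSO with enzyme for no effect and no enzyme buffer wells for full effect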
SENP6 inh = SENP6 protease inhibitors, primary screen, biochemical, luminescence, uHTS; 330,000 tested, 1.8% active; Recombinant SENP6 catalytic domain, aminoluciferin luminescence; Sentrin-specific protease 6 (Homo sapiens), Q9GZR1; inhibition, % at 10 µM;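 active = inhibition above about 50% at the single tested dose, limit read from the data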;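 note: plate controls were DMSO wells with enzyme for no effect and DMSO wells lacking enzyme for full effect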
SENP8 block-2 = SENP8 protease inhibitors, primary screen, biochemical, luminescence | purified SENP8, Z-RLRGG-aminoluciferin cleavage | AID 2540, 2010 | 330,000 tested, 1.2% active | Sentrin-specific protease 8 (Homo sapiens), Q96LD8 | inhibition, % at 10 µM; in the data active = inhibition above about 50%
SENP1 FRET inh = human SENP1 catalytic domain inhibitors, primary screen, biochemical, FRET, uHTS; Sentrin-specific protease 1 (Homo sapiens), Q9P0U3; recombinant SENP1 catalytic domain, CyPet-SUMO1-YPet FRET cleavage; inhibition, % at 10 µM; 360,000 tested, 0.21% active; AID 624204, 2012;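 active = inhibition at least 30% at 10 µM, raw YFP signal under a set limit, fluorescence ratio 0.5 to 1.5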;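 note: 0% = enzyme with DMSO and 100% = no enzyme wells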
Target sequence (Q9P0U3 419-644 limits assumed): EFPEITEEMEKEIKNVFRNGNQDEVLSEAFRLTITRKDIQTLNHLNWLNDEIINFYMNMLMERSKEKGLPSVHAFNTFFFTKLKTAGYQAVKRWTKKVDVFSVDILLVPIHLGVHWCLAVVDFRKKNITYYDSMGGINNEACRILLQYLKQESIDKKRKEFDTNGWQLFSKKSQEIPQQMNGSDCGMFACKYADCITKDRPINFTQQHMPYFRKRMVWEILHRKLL
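Compound: 10 µM single point, 0.5% DMSO; Test system: hSENP1 catalytic domain, recombinant; Timing: 50 min reaction at room temperature; Technique: FRET, CFP and YFP emission; Control set: no-enzyme wells low, DMSO-plus-enzyme wells high control.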
SENP8 confirm = SENP8 protease inhibitors, retest, confirmation, biochemical, luminescence, single concentration; shares compounds with SENP7 block; Recombinant SENP8, Z-RLRGG-aminoluciferin luminescence, 60 min; inhibition, % at 12.5 µM; 6,200 tested, 40% active; AID 488912, 2010;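 active = mean inhibition across replicates above about 50%, limit read from the data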
SENP6 conf = SENP6 protease inhibitors, confirmation, biochemical, luminescence, single concentration; shares compounds with SENP7 block; recombinant SENP6, Z-RLRGG-aminoluciferin luminescence; inhibition, % at 12.5 µM; 6,200 tested, 58% active; AID 488915, 2010
SENP7 conf = SENP7 protease inhibitors, retest, confirmation, biochemical, luminescence, single concentration | recombinant SENP7, Z-RLRGG-aminoluciferin luminescence, 40 min | shares compounds with SENP7 block | inhibition, % at 12.5 µM | 6,200 tested, 69% active
Casp3 SENP sel = caspase-3 protease inhibitors, confirmation, selectivity assay for SENP inhibitor project, biochemical, single concentration. shares compounds with SENP7 block. purified caspase-3, Z-DEVD-aminoluciferin luminescence, 60 min. inhibition, % at 12.5 µM. AID 488918, 2010. 6,200 tested, 60% active;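 active = mean inhibition above about 50%, limit read from the data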;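 note: plate controls were enzyme with DMSO for no effect and wells without caspase-3 for full effect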
Luc interf = luminescence interference (SENP counter-screen); shares compounds with SENP7 block; Pre-incubated SENP8/Z-RLRGG-aminoluciferin, luciferase luminescence interference; inhibition, % at 12.5 µM; 6,200 tested, 39% active;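 active = mean inhibition above about 50% when retested at one dose, limit read from the data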;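 note: plate controls were DMSO wells with completed reaction for no effect and substrate without enzyme for full effect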
Starred values were filed as active, the others as inactive. The list is not random: actives were taken first. Their share in the collection is about 2.5%.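 Rule for the calls, unless noted: active = mean inhibition above about 50% in the one-dose retest (limit read from the data); inactive = the rest.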

`COc1cc(OC)cc(C(=O)N=c2sc3ccccc3n2C)c1` gave SENP8 block-1 -419, SENP7 block 51*, SENP6 inh 0, SENP8 block-2 -7, SENP1 FRET inh 2, SENP8 confirm -2, SENP6 conf 3, SENP7 conf 2, Casp3 SENP sel 12 and Luc interf 10.
Screening CCOC(=O)C[C@H]1c2ccccc2S(=O)(=O)N1c1cccc(OC)c1 returned SENP8 block-1 -17, SENP7 block 0, SENP6 inh -6, SENP8 block-2 4 and SENP1 FRET inh -1.
`CC(=O)OCCNc1cc(SC(C)C)c2nonc2c1[N+](=O)[O-]` gave SENP8 block-1 25, SENP7 block 13, SENP6 inh 56*, SENP8 block-2 10, SENP1 FRET inh -27, SENP8 confirm 8, SENP6 conf 5, SENP7 conf 10, Casp3 SENP sel 6 and Luc interf 1.
`COc1cc(OC)cc(-c2nc3ccccc3s2)c1` gave SENP8 block-1 -63, SENP7 block 91*, SENP6 inh 4, SENP8 block-2 81*, SENP1 FRET inh 1, SENP8 confirm 92*, SENP6 conf 93*, SENP7 conf 100*, Casp3 SENP sel 82* and Luc interf 77*.
CC(C)(C)c1cc(NC(=O)c2ccco2)no1 was read as SENP8 block-1 9, SENP7 block 71*, SENP6 inh 67*, SENP8 block-2 32, SENP1 FRET inh 1, SENP8 confirm 53*, SENP6 conf 57*, SENP7 conf 86*, Casp3 SENP sel 83* and Luc interf 56*.
Cn1nnc(-c2ccc(OCc3ccccc3F)cc2)n1 was read as SENP8 block-1 8, SENP7 block 98*, SENP6 inh 97*, SENP8 block-2 91*, SENP1 FRET inh 2, SENP8 confirm 11, SENP6 conf 94*, SENP7 conf 101*, Casp3 SENP sel 79* and Luc interf 22.
`COc1ccccc1C(=O)NNC(=O)c1ccccc1Br` gave SENP8 block-1 2, SENP7 block 12, SENP6 inh -22, SENP8 block-2 1 and SENP1 FRET inh 1.
For Cn1c(=O)c2c(nc(NCC3CCCO3)n2C)n(C)c1=O (centres undefined) the results were SENP8 block-1 3, SENP7 block 51*, SENP6 inh 7, SENP8 block-2 -2, SENP1 FRET inh 2, SENP8 confirm 4, SENP6 conf 6, SENP7 conf 12, Casp3 SENP sel 8 and Luc interf 3.
Screening O=C(O)c1cccc(N2C(=O)CSC2c2ccccc2)c1 (centres undefined) returned SENP8 block-1 6, SENP7 block -7, SENP6 inh -9, SENP8 block-2 -6 and SENP1 FRET inh 0.
COc1cccc(Nc2nc3ccc(OC)cc3s2)c1 was read as SENP8 block-1 7, SENP7 block 43, SENP6 inh 3, SENP8 block-2 22 and SENP1 FRET inh -1.
For COc1ccc(CCC(=O)Nc2sccc2C#N)cc1 the results were SENP7 block 87*, SENP6 inh 86*, SENP8 block-2 80*, SENP8 confirm 84*, SENP6 conf 85*, SENP7 conf 98*, Casp3 SENP sel 89* and Luc interf 59*.
`Cc1ccc(NC(=S)Nc2cccc3cnccc23)c(C)c1` gave SENP8 block-1 -70, SENP7 block 77*, SENP6 inh 95*, SENP8 block-2 87*, SENP1 FRET inh -3, SENP8 confirm 7, SENP6 conf 9, SENP7 conf -8, Casp3 SENP sel 2 and Luc interf -1.
Cc1cc(-c2nnc(CCC(=O)N3CCN(Cc4cccnc4)CC3)o2)c(C)o1 was read as SENP8 block-1 3, SENP7 block 0, SENP6 inh -16, SENP8 block-2 1 and SENP1 FRET inh -4.
Screening COc1ccc2c(c1)C1OCCC1C(c1ccco1)N2 (centres undefined) returned SENP8 block-1 -460, SENP7 block 42, SENP6 inh -3, SENP8 block-2 56*, SENP1 FRET inh -8, SENP8 confirm 64*, SENP6 conf 64*, SENP7 conf 91*, Casp3 SENP sel 88* and Luc interf 75*.
For Cc1ccc(S(=O)(=O)N[C@H](C(=O)N2CCC(C(=O)NCC(=O)O)CC2)C(C)C)cc1 the results were SENP8 block-1 18, SENP7 block -3, SENP6 inh -9, SENP8 block-2 -13 and SENP1 FRET inh 1.
For CC(C)Cc1nnc(NC(=O)CC(=O)Nc2ccccc2C(=O)O)s1 the results were SENP8 block-1 13, SENP7 block 40, SENP6 inh 70*, SENP8 block-2 53*, SENP1 FRET inh 0, SENP8 confirm -1, SENP6 conf 67*, SENP7 conf 88*, Casp3 SENP sel 89* and Luc interf 55*.
COc1ccc(N=Cc2cc(Cc3ccccc3Cl)cc([N+](=O)[O-])c2O)cc1OC was read as SENP8 block-1 31, SENP7 block 10, SENP6 inh 45, SENP8 block-2 22 and SENP1 FRET inh 10.
`O=c1cc(-c2ccco2)oc2ccc(Cl)cc12` gave SENP8 block-1 -401 and SENP1 FRET inh 0.
`COc1ccc(OC)c(S(=O)(=O)N2CCN(C(=O)c3cc(C4CC4)nn3-c3ccccc3)CC2)c1` gave SENP8 block-1 17, SENP7 block 0, SENP6 inh 9, SENP8 block-2 -5 and SENP1 FRET inh 1.
`OCC[C@H]1C[C@@H](O)[C@H](O)[C@@]2(CCCCO2)O1` gave SENP8 block-1 9, SENP7 block 2, SENP6 inh -9, SENP8 block-2 7 and SENP1 FRET inh 3.
